“And” between values parts separate entries of the source, which are not always exact repeats. Equal entries are not always repeated. The source made the active and inactive calls. The calls are words filed in the database; no cut-off is given here.
Key:
[1] = molecular target: T1, Caspase-3 (Homo sapiens, UniProt P42574); assay: Inhibitory activity against caspase-3; conditions: read-out: Ki app
T1 sequence (P42574 whole entry): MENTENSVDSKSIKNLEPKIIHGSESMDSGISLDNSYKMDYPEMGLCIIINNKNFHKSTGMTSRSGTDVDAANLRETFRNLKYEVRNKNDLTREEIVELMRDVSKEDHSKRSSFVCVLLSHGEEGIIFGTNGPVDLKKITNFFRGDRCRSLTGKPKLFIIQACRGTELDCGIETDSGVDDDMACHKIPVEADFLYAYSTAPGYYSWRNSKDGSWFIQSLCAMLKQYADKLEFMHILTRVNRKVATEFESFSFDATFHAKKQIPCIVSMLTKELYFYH
How it was run: (§1)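 Recombinant full-length human caspase 3 or 7, ~10 units/assay (1 unit = 1 pmol AMC/min). Substrate 10 μM Ac-DEVD-AMC. AMC fluorescence at 360/460 nm, 30 °C, with 5% final DMSO. Single-dose screen (typically 5–50 μM), then IC50 curves; repeated IC50s had CVs typically <30%.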

[2] = molecular target: T1, Caspase-3; assay: Inhibition of recombinant human caspase-3
[3] = molecular target: T2, Caspase-1 (Homo sapiens, UniProt P29466); assay: Inhibitory activity against caspase-1; conditions: read-out: Ki app
T2 sequence (P29466 whole entry): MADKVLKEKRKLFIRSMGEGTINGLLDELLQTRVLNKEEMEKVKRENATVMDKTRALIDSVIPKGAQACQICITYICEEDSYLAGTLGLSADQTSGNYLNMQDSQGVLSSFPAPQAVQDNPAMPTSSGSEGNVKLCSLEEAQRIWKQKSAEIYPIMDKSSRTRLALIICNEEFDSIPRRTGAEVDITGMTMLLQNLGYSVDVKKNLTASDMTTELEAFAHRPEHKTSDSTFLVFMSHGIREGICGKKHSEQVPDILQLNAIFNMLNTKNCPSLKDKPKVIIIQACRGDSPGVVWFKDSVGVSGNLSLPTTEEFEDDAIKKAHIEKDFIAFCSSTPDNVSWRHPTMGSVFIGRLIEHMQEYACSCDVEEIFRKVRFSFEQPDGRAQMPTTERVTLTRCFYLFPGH
How it was run: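 Recombinant full-length human caspase 1, ~10 units/assay, in 25 mM K+HEPES pH 7.5 with 10% sucrose, 0.1% CHAPS and 5 mM β-mercaptoethanol. Substrate 10 μM Ac-YVAD-AMC. AMC read at 360/460 nm, 30 °C, with 5% final DMSO. Single-dose screen (typically 5–50 μM), followed by IC50 curves for active compounds.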

[4] = molecular target: T3, Caspase-6 (Homo sapiens, UniProt P55212); assay: Inhibitory activity against Caspase-6; conditions: read-out: Ki app
T3 sequence (P55212 whole entry): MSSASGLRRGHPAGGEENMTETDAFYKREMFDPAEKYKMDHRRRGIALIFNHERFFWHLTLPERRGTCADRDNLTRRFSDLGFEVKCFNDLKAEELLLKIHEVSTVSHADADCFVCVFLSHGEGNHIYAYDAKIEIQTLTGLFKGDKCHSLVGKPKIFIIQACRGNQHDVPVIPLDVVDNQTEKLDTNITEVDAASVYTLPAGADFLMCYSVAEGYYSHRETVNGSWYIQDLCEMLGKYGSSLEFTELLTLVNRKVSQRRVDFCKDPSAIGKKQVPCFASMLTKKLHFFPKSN
How it was run: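 Recombinant full-length human caspase 6 (~10 units/assay) in 50 mM Tris-HCl pH 7.4 with 0.1% CHAPS, 1.5 mM MgCl2, 1 mM EDTA and 5 mM β-mercaptoethanol. Substrate 10 μM Ac-DEVD-AMC. AMC monitored at 360/460 nm, 30 °C, final DMSO 5%. Single-dose screen (typically 5–50 μM), then IC50 determination.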

[5] = molecular target: T4, Caspase-4 (Homo sapiens, UniProt P49662); assay: Inhibitory activity against caspase-4; conditions: read-out: Ki app
T4 sequence (P49662 whole entry): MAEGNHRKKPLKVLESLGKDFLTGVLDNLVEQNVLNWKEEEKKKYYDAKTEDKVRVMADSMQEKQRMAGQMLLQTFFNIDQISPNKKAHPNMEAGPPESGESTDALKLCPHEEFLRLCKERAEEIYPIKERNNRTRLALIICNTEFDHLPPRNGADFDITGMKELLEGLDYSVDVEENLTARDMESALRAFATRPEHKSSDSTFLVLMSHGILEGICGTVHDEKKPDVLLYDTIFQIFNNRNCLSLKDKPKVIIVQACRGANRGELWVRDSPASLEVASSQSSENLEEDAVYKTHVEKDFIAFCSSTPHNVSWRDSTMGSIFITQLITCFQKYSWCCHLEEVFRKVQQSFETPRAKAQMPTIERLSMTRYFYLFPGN
How it was run: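 Recombinant full-length human caspase 4, ~10 units/assay, in potassium acetate pH 5.8 with 1 mM EDTA, 10% sucrose, 0.1% CHAPS and 5 mM β-mercaptoethanol. Substrate 100 μM Ac-LEED-AMC. Read at 360/460 nm, 30 °C, 5% final DMSO. Single-dose screen (typically 5–50 μM), then IC50 curves for actives.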

[6] = molecular target: T5, Caspase-7 (Homo sapiens, UniProt P55210); assay: Inhibitory activity against Caspase-7; conditions: read-out: Ki app; how it was run: as §1
T5 sequence (P55210 whole entry): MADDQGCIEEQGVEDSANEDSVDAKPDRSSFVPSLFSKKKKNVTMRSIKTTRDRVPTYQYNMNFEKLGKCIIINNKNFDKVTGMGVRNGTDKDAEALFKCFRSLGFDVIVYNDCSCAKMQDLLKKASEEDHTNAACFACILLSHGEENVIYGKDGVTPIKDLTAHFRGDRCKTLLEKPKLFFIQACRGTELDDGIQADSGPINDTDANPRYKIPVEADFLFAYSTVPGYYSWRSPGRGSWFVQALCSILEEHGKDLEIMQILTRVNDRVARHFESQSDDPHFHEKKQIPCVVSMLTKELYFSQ

[7] = molecular target: Caspase-8 (Homo sapiens, UniProt Q14790); assay: Inhibitory activity against Caspase-8; conditions: read-out: Ki app
How it was run: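 Recombinant full-length human caspase 8, ~10 units/assay, in Na+MOPS pH 7.5 with 10% glycerol, 0.25 mM EDTA and 5 mM β-mercaptoethanol. Substrate 10 μM Ac-IETD-AMC. Fluorescence at 360/460 nm, 30 °C, 5% final DMSO. Compounds screened at a single dose (typically 5–50 μM), then full IC50 curves for actives.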

[8] = molecular target: T6, Caspase-2 (Homo sapiens, UniProt P42575); assay: Inhibitory activity against caspase-2; conditions: read-out: Ki app
T6 sequence (P42575 whole entry): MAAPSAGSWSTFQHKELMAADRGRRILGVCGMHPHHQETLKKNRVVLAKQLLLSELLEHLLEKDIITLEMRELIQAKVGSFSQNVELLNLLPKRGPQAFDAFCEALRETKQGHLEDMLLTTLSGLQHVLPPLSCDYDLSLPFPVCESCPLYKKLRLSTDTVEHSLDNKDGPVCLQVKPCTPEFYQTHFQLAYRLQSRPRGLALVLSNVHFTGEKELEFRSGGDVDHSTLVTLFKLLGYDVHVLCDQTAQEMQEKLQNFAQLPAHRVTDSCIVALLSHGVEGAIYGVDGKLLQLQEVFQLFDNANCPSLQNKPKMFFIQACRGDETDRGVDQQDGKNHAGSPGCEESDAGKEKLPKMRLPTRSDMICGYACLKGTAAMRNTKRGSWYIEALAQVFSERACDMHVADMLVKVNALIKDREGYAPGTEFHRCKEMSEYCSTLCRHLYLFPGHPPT
How it was run: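 Recombinant full-length human caspase 2 (~10 units/assay) in 50 mM sodium acetate pH 6.2 with 10% glycerol, 0.25 mM EDTA and 5 mM β-mercaptoethanol. Substrate 25 μM Ac-VDVAD-AMC. Fluorescence at 360/460 nm, 30 °C, final DMSO 5%. Compounds screened at a single dose (typically 5–50 μM), then full IC50 curves where activity was seen.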

[9] = molecular target: T7, Caspase-9 (Homo sapiens, UniProt P55211); assay: Inhibitory activity against Caspase-9; conditions: read-out: Ki app
T7 sequence (P55211 whole entry): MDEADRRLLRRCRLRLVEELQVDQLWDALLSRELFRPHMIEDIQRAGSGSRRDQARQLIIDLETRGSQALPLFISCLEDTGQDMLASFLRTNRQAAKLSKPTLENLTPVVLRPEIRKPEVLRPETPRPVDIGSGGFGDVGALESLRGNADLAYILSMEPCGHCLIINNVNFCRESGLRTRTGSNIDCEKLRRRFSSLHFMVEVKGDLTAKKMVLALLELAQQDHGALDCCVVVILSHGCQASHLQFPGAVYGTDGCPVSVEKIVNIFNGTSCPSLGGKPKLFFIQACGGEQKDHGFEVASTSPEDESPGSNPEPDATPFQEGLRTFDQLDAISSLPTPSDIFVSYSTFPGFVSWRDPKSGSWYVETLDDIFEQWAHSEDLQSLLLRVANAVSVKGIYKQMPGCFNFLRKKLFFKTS

[10] = tested on: C20/A4; assay: In vitro inhibition of Chondrocyte cell line C20/A4 apoptosis at 10 uM of compound; assay type: functional, Homo sapiens
How it was run: (§2)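 Immortalized human chondrocyte line C20/A4 seeded at 20 000 cells/well overnight, then exposed 24 h to 4 μg/mL camptothecin with or without compound. Floating and adherent cells combined and lysed 30 min at 4 °C, then clarified at 14000g. Mono- and oligonucleosome DNA fragments measured by cell death ELISA; result expressed as % inhibition of apoptosis.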

[11] = tested on: Jurkat (Homo sapiens); assay: In vitro inhibition of Jurkat cell apoptosis at 10 uM of compound
[12] = tested on: Jurkat (Homo sapiens); assay: In vitro inhibition of Jurkat cell apoptosis at 50 uM of compound
[13] = tested on: C20/A4; assay: In vitro inhibition of Chondrocyte cell line C20/A4 apoptosis at 25 uM of compound; assay type: functional, Homo sapiens; how it was run: as §2
[14] = tested on: C20/A4; assay: In vitro inhibition of Chondrocyte cell line C20/A4 apoptosis at 25 uM of compound; Not active; assay type: functional, cell-based; conditions: Homo sapiens; how it was run: as §2
[15] = tested on: C20/A4; assay: In vitro inhibition of Chondrocyte cell line C20/A4 apoptosis at 10 uM of compound; Not active; assay type: functional, cell-based; conditions: Homo sapiens; how it was run: as §2
[16] = molecular target: T1, Caspase-3; assay: In vitro inhibition of Caspase-3 in presence of naive chondrocyte cell cytosol
How it was run: (§3)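 IC50 against recombinant full-length human caspase 3 (~10 units/assay; 1 unit = 1 pmol AMC/min), with cytosol from uninduced (nonapoptotic) chondrocytes making up 90% of assay volume. Assay buffer was 25 mM K+HEPES pH 7.5, 0.1% CHAPS, 50 mM KCl and 5 mM β-mercaptoethanol, with 10 μM Ac-DEVD-AMC. AMC was read at 30 °C (ex 360/em 460 nm) with 5% final DMSO.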

[17] = molecular target: T1, Caspase-3; assay: In vitro inhibition of Caspase-3 in presence of camptothecin induced chondrocyte cell cytosol.
How it was run: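 IC50 measured in cytosol from camptothecin-treated (apoptotic) chondrocytes at 90% of assay volume. Two conditions: the endogenous caspase 3-like activity alone, or with added recombinant human caspase 3 (~10 units/assay). Buffer was 25 mM K+HEPES pH 7.5, 0.1% CHAPS, 50 mM KCl and 5 mM β-mercaptoethanol, with 10 μM Ac-DEVD-AMC. AMC fluorescence was read at 30 °C (ex 360/em 460 nm) with 5% final DMSO.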

[18] = molecular target: T1, Caspase-3; assay: In vitro inhibition of Caspase-3 in presence of uninduced chondrocyte cell cytosol; how it was run: as §3

Caspase-8, sequence (Q14790 217-374 limits assumed): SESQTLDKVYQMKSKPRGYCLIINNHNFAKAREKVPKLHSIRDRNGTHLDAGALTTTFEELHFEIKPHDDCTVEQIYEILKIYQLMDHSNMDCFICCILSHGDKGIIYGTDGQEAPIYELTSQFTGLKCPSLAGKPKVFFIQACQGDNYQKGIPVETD
Caspase-8, sequence (Q14790 385-479 limits assumed): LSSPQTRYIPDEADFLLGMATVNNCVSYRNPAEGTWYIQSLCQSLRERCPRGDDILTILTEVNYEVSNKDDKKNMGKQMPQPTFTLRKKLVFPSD

SMILES	Ki [1] [µM]	IC50 [2]	Ki [3] [µM]	Ki [4] [µM]	Ki [5] [µM]	Ki [6] [µM]	Ki [7] [µM]	Ki [8] [µM]	Ki [9] [µM]	Inhibition [10] [%]	Inhibition [11] [%]	Inhibition [12] [%]	Inhibition [13] [%]	further results
C=CCN1C(=O)C(=O)c2cc(S(=O)(=O)N3CCC[C@H]3COc3ccccc3)ccc21	–	–	–	–	–	–	–	–	–	71	60	89	95	–
CN1C(=O)C(=O)c2cc([N+](=O)[O-])ccc21	0.5	1 µM	12	1.7	4	0.29	> 50	> 50	7.2	–	–	–	–	–
O=C1C(=O)N(Cc2ccncc2)c2ccc(S(=O)(=O)N3CCC[C@H]3COc3ccccc3)cc21	–	–	–	–	–	–	–	–	–	64	–	–	89	–
CN1C(=O)C(=O)c2cc(C(=O)O)ccc21	–	> 50 µM	–	–	–	–	–	–	–	–	–	–	–	–
CN1C(=O)C(=O)c2ccccc21	–	> 50 µM	–	–	–	–	–	–	–	–	–	–	–	–

Now from value to molecule, other results behind:

Ki [1] [µM]	IC50 [2]	Ki [3] [µM]	Ki [4] [µM]	Ki [5] [µM]	Ki [6] [µM]	Ki [7] [µM]	Ki [8] [µM]	Ki [9] [µM]	SMILES	Inhibition [10] [%]	Inhibition [11] [%]	Inhibition [12] [%]	Inhibition [13] [%]	further results
1.4	2.8 µM	9	> 50	> 50	3	> 50	> 50	12	O=C1Nc2ccc(S(=O)(=O)N3CCCC3)cc2C1=O	–	–	–	–	–
0.13	0.25 µM	18	1	5	0.17	31	> 25	5	O=C1C(=O)N(Cc2ccccc2)c2ccc([N+](=O)[O-])cc21	–	–	–	–	–
–	0.14 µM	–	–	–	–	–	–	–	O=C1Nc2ccc(S(=O)(=O)N3CCCC3C(=O)Nc3ccccc3)cc2C1=O (centres undefined)	–	–	–	–	–
–	18 µM	–	–	–	–	–	–	–	COC[C@H]1CCCN1S(=O)(=O)c1ccc2c(c1)C(=O)C(=O)N2	–	15	22	–	NA [14]: inactive; NA [15]: inactive
–	30 µM and 47 µM	–	–	–	–	–	–	–	CN1C(=O)C(=O)c2cc(S(=O)(=O)N3CCC[C@H]3COc3ccccc3)ccc21	48	41	92	85	IC50 [16]: 7.5 µM; IC50 [17]: 0.84 µM; IC50 [18]: 7.5 µM
